Screening results (PubChem BioAssay)
This is a sample that favours compounds with a hit; in the whole collection about 2.9% have one here.
Apaf1 inhib – inhibitors of human Apaf-1 apoptosome | inhibition, % at 20 µM | reconstituted apoptosome caspase-3 activity, DEVD-Rh110 fluorescence | 330,000 tested, 0.71% active; active = inhibition of at least 40% at 20 µM;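 note: plate controls were DMSO wells for no effect and DEVD-CHO caspase inhibitor wells for full effect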
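Assay system – apoptosome proteins · Medium – Hepes buffer, pH 7.5 · Also added – cytochrome c with DEVD-Rh110 · Timing – 30 min compound preincubation, 50 min activation, room temperature · Detection – Rh110 fluorescence, excitation 480 nm, emission 540 nm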
EBNA-1 inhibitor – blocks EBNA-1 binding to DNA | AID 1950 | 300,000 tested, 0.34% active | EBNA-1 DNA binding, fluorescence polarization | inhibition, % at 14.8 µM; in the data active = inhibition above about 28%
ZTA counter – counter-screen for EBNA-1 inhibitors: inhibitors of Epstein-Barr virus ZTA; 320,000 tested, 0.15% active; inhibition, % at 11 µM; ZTA-DNA binding, fluorescence polarization; P03206; in the data active = inhibition above about 33%
Target sequence (P03206 whole entry, looked up): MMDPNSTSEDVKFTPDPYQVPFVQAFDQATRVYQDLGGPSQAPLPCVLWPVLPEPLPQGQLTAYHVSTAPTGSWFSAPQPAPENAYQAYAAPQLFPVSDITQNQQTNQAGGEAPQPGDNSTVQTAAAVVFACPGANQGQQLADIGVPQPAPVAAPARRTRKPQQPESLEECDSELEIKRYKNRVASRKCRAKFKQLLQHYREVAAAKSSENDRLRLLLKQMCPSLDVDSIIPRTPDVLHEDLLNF
UBC13 inh – inhibitors of human UBC13 polyubiquitin chain formation; P61088; TR-FRET; inhibition, % at 20 µM; 330,000 tested, 0.47% active; in the data active = inhibition above about 45%, passing the limit was not always enough
Target sequence (P61088 whole entry, looked up): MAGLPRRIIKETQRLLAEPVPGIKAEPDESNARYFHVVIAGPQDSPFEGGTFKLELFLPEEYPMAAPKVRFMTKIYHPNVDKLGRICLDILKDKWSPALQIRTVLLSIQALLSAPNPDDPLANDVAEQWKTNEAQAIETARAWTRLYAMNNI
PfG6PD inh – PfG6PD (Plasmodium falciparum) enzyme inhibition | PfGluPho enzyme, NADPH resazurin-diaphorase fluorescence | inhibition, % at 20 µM | 350,000 tested, 0.78% active | AID 504690;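 active = inhibition reaching at least a set limit at 20 µM in the primary screen, cut at about 59% in these data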;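 note: 0% = DMSO wells with substrate and 100% = DMSO wells lacking glucose-6-phosphate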
M18AAP inhibitor – blocks P. falciparum M18 aspartyl aminopeptidase. recombinant PfM18AAP, H-Glu-NHMec fluorogenic cleavage. inhibition, % at 7.35 µM. 290,000 tested, 1.2% active. AID 1822;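 active = inhibition above the campaign mean inhibition over all tested compounds plus 3 SD, cut at about 28% in these data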;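 note: 0% = plate median of test compound wells and 100% = 2 mM ZnCl2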
Casp3 counter – caspase-3 inhibition (UBC13 counter-screen); 1,400 tested, 4% active; inhibition, % at 20 µM; shares compounds with UBC13 inh; Recombinant caspase-3, Caspase-Glo 3/7 luminescence, 60 min;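 active = mean inhibition across replicates above about 26%, limit read from the data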;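 note: plate controls were DMSO with caspase-3 for no effect and DMSO wells lacking enzyme for full effect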
Target sequence (P42574 whole entry, looked up): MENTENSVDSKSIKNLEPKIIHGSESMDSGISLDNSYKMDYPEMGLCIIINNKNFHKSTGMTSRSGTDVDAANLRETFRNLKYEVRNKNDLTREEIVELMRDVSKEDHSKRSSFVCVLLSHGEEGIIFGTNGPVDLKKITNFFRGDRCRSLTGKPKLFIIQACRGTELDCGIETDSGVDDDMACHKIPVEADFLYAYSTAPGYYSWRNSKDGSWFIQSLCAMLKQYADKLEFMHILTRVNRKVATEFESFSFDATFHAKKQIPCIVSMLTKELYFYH
UBC13 confirm – confirmation of human UBC13 polyubiquitin inhibitors | shares compounds with UBC13 inh | UBC13 polyubiquitination, TR-FRET, biochemical | inhibition, % at 10 µM | 1,400 tested, 68% active | AID 488859; in the data active = inhibition above about 45%
Apaf-1 inh conf2 – confirmation of Apaf-1 inhibitors | shares compounds with Apaf1 inhib | reconstituted apoptosome, caspase-3 DEVD-Rh110 fluorescence | inhibition, % at 20 µM | 1,800 tested, 25% active | AID 504614;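 active = mean inhibition of at least 40% at 20 µM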;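 note: plate controls were DMSO wells for no effect and DEVD-CHO caspase inhibitor control wells for full effect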
Rh110 quench – counter-screen for Apaf-1 inhibitors: fluorescence interference. shares compounds with Apaf1 inhib. Rh110 fluorescence interference, quenched caspase reaction. activation (fluorescence interference), % at 20 µM. 1,800 tested, under 10 active;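 active = signal rise of 40% or more at 20 µM, treated as a fluorescence artifact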
Fluor interf inh – Apaf-1 inhibitor counter-screen fluorescence artifact; shares compounds with Apaf1 inhib; fluorescence interference counterscreen, Apaf-1 assay format; IC50, µM; 460 tested, under 10 active; AID 588538; call rule not given here
Numbers without * were called inactive.

`CCc1[nH]c(=S)c(C#N)c(-c2ccccc2)c1C(=O)OC` gave Apaf1 inhib 15.0, EBNA-1 inhibitor 2.0, ZTA counter 7.9, UBC13 inh inconclusive, PfG6PD inh -8.2 and M18AAP inhibitor 5.6.
CCCCCc1cc(=O)oc2c(C(CCN3CCCC3)c3ccc(N(C)C)cc3)c(OC)cc(OC)c12 (stereo unspecified) was read as Apaf1 inhib 45.2*, EBNA-1 inhibitor -0.9, ZTA counter 12.7, UBC13 inh 81.7*, PfG6PD inh 14.2, Casp3 counter -2.1, UBC13 confirm 42.9, Apaf-1 inh conf2 36.7 and Rh110 quench 13.1.
For Cc1ccc(S(=O)(=O)N2CCC(C(=O)OCC(=O)N(C)C3CCCCC3)CC2)cc1C the results were Apaf1 inhib 10.6, EBNA-1 inhibitor -6.2, ZTA counter -5.4, UBC13 inh 0.9 and PfG6PD inh -10.9.
`CN1CCN(CCCN2c3ccccc3Sc3ccc(C(F)(F)F)cc32)CC1` gave Apaf1 inhib 54.1*, EBNA-1 inhibitor -5.6, ZTA counter -4.1, UBC13 inh 90.4*, PfG6PD inh 11.1, M18AAP inhibitor 0.1, Casp3 counter 0.7, UBC13 confirm 97.9*, Apaf-1 inh conf2 10.7 and Rh110 quench 7.6.
`Cn1c(SCC(=O)NCCc2ccccc2)ncc(C(=O)Nc2ccccc2)c1=O` gave Apaf1 inhib -1.8, EBNA-1 inhibitor 4.3, ZTA counter -3.0, UBC13 inh 46.5*, PfG6PD inh 2.2, Casp3 counter 94.1* and UBC13 confirm 39.8.
Cc1ccc(C2CC2C(=O)NNC(=S)Nc2ccc(Cl)cc2)cc1 (stereo unspecified) was read as Apaf1 inhib -0.7, EBNA-1 inhibitor -16.7, ZTA counter -13.9, UBC13 inh -18.3, PfG6PD inh -11.5 and M18AAP inhibitor -0.2.
CN(Cc1ccc(Cl)c(Cl)c1)C(=O)c1cccc(S(=O)(=O)N2CCN(Cc3ccccc3)CC2)c1 was read as Apaf1 inhib 71.8*, ZTA counter 16.4, UBC13 inh 85.9*, PfG6PD inh 18.1, Casp3 counter 2.5, UBC13 confirm 104.4*, Apaf-1 inh conf2 48.9*, Rh110 quench 6.5 and Fluor interf inh >100.
Screening CCC[C@@H](CN1CCC[C@H]1CN1C(N)=NC[C@H]1CC(C)C)N1C[C@@H](Cc2ccccc2)N(CCCC2CCCC2)C1=N returned Apaf1 inhib 59.0*, UBC13 inh 76.8*, PfG6PD inh -2.7, Casp3 counter -1.0, UBC13 confirm 82.8*, Apaf-1 inh conf2 15.4 and Rh110 quench 9.4.
`COC(=O)C1=C(C)N(Cc2ccccc2)C(=NCc2cc(OC)c(OC)c(OC)c2)N[C@H]1c1ccc(Br)cc1` gave Apaf1 inhib 54.5*, UBC13 inh 55.3*, PfG6PD inh 13.7, Casp3 counter -0.6, UBC13 confirm 48.4*, Apaf-1 inh conf2 10.6 and Rh110 quench 7.4.
Screening COc1cc(C(CCN2CCCC(C)C2)c2c(OC)cc(OC)c3c(-c4ccccc4)cc(=O)oc23)cc(OC)c1OC (stereo unspecified) returned Apaf1 inhib 25.8, EBNA-1 inhibitor -5.5, ZTA counter -14.9, UBC13 inh 64.6*, PfG6PD inh 11.5, Casp3 counter -3.4 and UBC13 confirm 29.5.
Screening Cc1nn(C)c(C)c1CCC(=O)NC1CC(C)(C)Cc2c1cnn2-c1ccccc1 (stereo unspecified) returned Apaf1 inhib 3.9, EBNA-1 inhibitor 3.8, ZTA counter 3.5, UBC13 inh 3.8, PfG6PD inh -8.4 and M18AAP inhibitor -1.6.
Screening CCc1cc2cc(C)ccc2nc1SCC(=O)N1CC(=O)Nc2ccccc21 returned Apaf1 inhib 16.6, EBNA-1 inhibitor 7.3, ZTA counter 8.7, UBC13 inh 12.9, PfG6PD inh -0.5 and M18AAP inhibitor 4.3.
Screening C#CCOCCOCCOCCNc1nc(N2CCN(C(=O)C([C@@H](C)O)n3cc([C@@H](N)CCCCN)nn3)CC2)nc(N2CCN(C(=O)[C@H](CCCN=C(N)N)n3cc(C(N)[C@@H](C)CC)nn3)CC2)n1 (stereo partly specified) returned Apaf1 inhib 46.2*, UBC13 inh 101.3*, PfG6PD inh 15.1, Casp3 counter 6.8, UBC13 confirm 110.9*, Apaf-1 inh conf2 -2.9 and Rh110 quench -3.1.
For C#CCOCCOCCOCCNc1nc(N2CCN(C(=O)[C@H]([C@@H](C)CC)n3cc([C@@H](N)Cc4ccc(O)cc4)nn3)CC2)nc(N2CCN(C(=O)[C@H](Cc3cc4ccccc4[nH]3)n3cc([C@@H](N)CC(C)C)nn3)CC2)n1 the results were Apaf1 inhib 63.0*, EBNA-1 inhibitor -4.4, ZTA counter -2.4, UBC13 inh 86.7*, PfG6PD inh 44.6, Casp3 counter -4.2, UBC13 confirm 61.1*, Apaf-1 inh conf2 30.4 and Rh110 quench -3.5.
Screening Cc1c(C)c2cc(Cl)c(O)c(CN(C)C)c2oc1=O returned Apaf1 inhib 9.9, EBNA-1 inhibitor -9.6, ZTA counter -2.6, UBC13 inh 15.1, PfG6PD inh 3.8 and M18AAP inhibitor -10.2.
COc1ccc(NC(=O)CN(C)C(=O)c2ccc(S(=O)(=O)Nc3ccccc3F)cc2)cc1 was read as Apaf1 inhib -2.1, EBNA-1 inhibitor -9.5, ZTA counter -10.6, UBC13 inh 2.6 and PfG6PD inh -9.9.
